Results filed as inconclusive are left out.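 The calls were made as follows, unless noted: active = cell viability at or below a set limit in both duplicate runs, the limit being the all-compound median minus 4 SD (cut at about 23% in these data, passing the limit was not always enough); inconclusive = no clear call, values can overlap the other calls; inactive = the rest.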
What was measured:
[1] = OD615 S. cerevisiae growth inhibition, permissive medium, pilot counter-assay, permissive growth control for S. cerevisiae lifespan shortening project (AID 705;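 active = growth inhibition above 25% in both replicates, a cutoff set 3 SD above the mean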); conditions: OD615, 24 h, at 10 µM, active compounds read high
Summary of the method: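 System: S. cerevisiae with engineered DeaD lifespan system. Medium: SC raffinose/galactose permissive medium. Doses: single compound dose of 10 µM, 0.25% DMSO final. Schedule: 24 h exposure, 30 °C. Measured by: OD615 turbidity read. Read-out: growth inhibition.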

[2] = Restrictive medium S. cerevisiae growth inhibition, OD615, pilot screen of yeast lifespan reduction project, restrictive growth control (AID 706;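 active = growth inhibition above a set limit, 3 SD over mean compound inhibition, in both replicates, cut at about 43% in these data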;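 also: modified DeaD lifespan yeast strain shifted to restrictive glucose medium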); conditions: OD615, 48 h, at 10 µM, active compounds read high
Summary of the method: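 Assay system – genetically modified Saccharomyces cerevisiae, DeaD replicative lifespan assay strain · Medium – CSMM-D glucose medium · Doses – 10 µM compound, 0.25% DMSO · Times – 4 h pre-incubation, 48 h exposure at 30 °C · Signal – optical density at 615 nm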

[3] = viability gain of MRP-1-high H69AR cells under doxorubicin, pilot screen, MRP-1 activator project, CellTiter-Glo, duplicate (AID 807;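 active = viability increase at or above a cutoff of the median across tested compounds plus 3 SD, cut at about 8.5% in these data, passing the limit was not always enough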;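 also: compound pretreatment 18-22 h then 72 h combined with doxorubicin; 0% = doxorubicin alone and 100% = vehicle without doxorubicin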); conditions: H69AR viability with doxorubicin, CellTiter-Glo luminescence; at 10 µM; active compounds read high
[4] = growth suppression of beta-catenin knockout HCT116, pilot screen, human colon tumor cells (AID 823); conditions: CellTiter-Glo, 60 h, at 10 µM, active compounds read low;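 also: 0% = wells killed by 20 µM Hyamine and 100% = untreated DMSO cell wells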
[5] = growth suppression of PTEN-deleted HCT116, pilot screen, cell-based, HCT116 clonal line, CellTiter-Glo (AID 824;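 active = viability at or below 27.92% in each of two runs, the all-compound median minus 4 SD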;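 also: 0% = 20 µM Hyamine control and 100% = vehicle cell control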); conditions: 60 h, at 10 µM, active compounds read low
[6] = inhibitors of the yeast RAM network, pilot screen, dse1pr::URA3 reporter, 5-FOA selection (AID 869;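 active = inhibition over a set limit, the all-compound mean plus 3 SD, in both replicate runs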;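 also: 0% = DMSO wells with no growth and 100% = 10 µM 1-NA-PP1 with full growth; RAM network block rescues cells from 5-FOA so hits raise OD615 growth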); conditions: S. cerevisiae dse1pr::URA3 5-FOA growth, OD615, 2 d; at 10 µM; active compounds read high; strain carries analog-sensitive mutant Cbk1 kinase
[7] = RAM signaling pathway blockade in yeast – S. cerevisiae, Pdr1DBD-CYC8 efflux-inhibited sensitized strain, primary screen (AID 1298;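 active = RAM network inhibition above 8.4% in each of two replicates, 3 SD over the compound average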;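 also: 0% = DMSO untreated cells without growth and 100% = 10 µM 1-NA-PP1 full growth; higher means more yeast growth rescued from 5-FOA killing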); conditions: S. cerevisiae cbk1-as DSE1-URA3 strain, 5-FOA growth OD615, 2 d; at 50 µM; active compounds read high

Cc1ccc(C(=O)Nc2ccccc2NC(=O)c2ccc(C)o2)o1
inactive: growth inhibition [1] -1.73% | growth inhibition [2] 8.06% | viability increase [3] -3.39% | viability [4] 93.2% | viability [5] 91.6% | inhibition [6] 1.41% | RAM network inhibition [7] 3.58%

CCC(C)Sc1nc2c(c(=O)n1C)SC(C)C2 (configuration not stated)
inactive: growth inhibition [1] -11.3% | growth inhibition [2] 7.98% | viability increase [3] -0.66% | viability [4] 91.6% | viability [5] 91.8% | inhibition [6] 2.51% | RAM network inhibition [7] 4.01%

O=C1CN(C(=O)COc2ccccc2)CCN1
inactive: growth inhibition [1] -14.3% | growth inhibition [2] -15.5% | viability increase [3] -1.4% | viability [4] 99.3% | viability [5] 96.8% | inhibition [6] 1.35% | RAM network inhibition [7] -0.43%

O=C(COc1ccc(Cl)cc1)Nc1nnc(-c2ccc3c(c2)CCCC3)o1
inactive: growth inhibition [1] -12.6% | growth inhibition [2] -12.9% | viability increase [3] -1.94% | viability [4] 101% | viability [5] 96.5% | inhibition [6] 3.45% | RAM network inhibition [7] 1.21%

Cc1ccc(Oc2ccccc2)c(NC=O)c1
inactive: growth inhibition [1] -2.02% | growth inhibition [2] 11.4% | viability increase [3] -3.07% | viability [4] 96.2% | viability [5] 90.4% | inhibition [6] -0.085% | RAM network inhibition [7] 1.17%

COC(=O)c1ccc(/C=N/n2cnnc2)cc1
inactive: growth inhibition [1] -10.3% | growth inhibition [2] -20% | viability increase [3] -1.44% | viability [4] 101% | viability [5] 89.3% | inhibition [6] 0.79% | RAM network inhibition [7] 4.48%

COc1ccc(Cc2nnc(SCC(=O)NC(C)c3ccccc3)o2)cc1 (configuration not stated)
inactive: growth inhibition [1] 2.93% | growth inhibition [2] -8.12% | viability increase [3] -1.25% | viability [4] 91.2% | viability [5] 86.8% | inhibition [6] 0.57% | RAM network inhibition [7] 4.19%

CCOC(=O)N1CCN(C(=O)CSc2nnc(Cn3c(=O)sc4ccccc43)n2C)CC1
inactive: growth inhibition [1] -12.9% | growth inhibition [2] -13% | viability increase [3] -2.25% | viability [4] 98.4% | viability [5] 95.8% | inhibition [6] 1.69% | RAM network inhibition [7] 1.9%

CCOc1ccccc1NC(=O)CSc1nnc(-c2ccccn2)n1Cc1ccco1
inactive: growth inhibition [1] -4.62% | growth inhibition [2] 11.5% | viability increase [3] -1.92% | viability [4] 96.9% | viability [5] 98.5% | inhibition [6] 0.955% | RAM network inhibition [7] 3.98%

Cc1ccc(C2N(c3ccc(F)cc3)C(=O)C3CCCN32)cc1 (configuration not stated)
inactive: growth inhibition [1] -0.945% | growth inhibition [2] -4.53% | viability increase [3] -1.55% | viability [4] 89.4% | viability [5] 97.3% | inhibition [6] 2.21% | RAM network inhibition [7] 4.87%

O=C(CNS(=O)(=O)c1cccs1)Nc1ccc2c(c1)OCCO2
inactive: growth inhibition [1] -22.3% | growth inhibition [2] -6.7% | viability increase [3] -1.78% | viability [4] 89.2% | viability [5] 90.9% | inhibition [6] 1.3% | RAM network inhibition [7] 0.67%

COc1ccc(N2CCN(C(=O)c3ccc4nc(N5CCCCC5)sc4c3)CC2)cc1
inactive: growth inhibition [1] 9.87% | growth inhibition [2] 6.32% | viability increase [3] 0.49% | viability [4] 101% | viability [5] 87% | inhibition [6] 2.52% | RAM network inhibition [7] 6.15%

O=C1C(Cl)=C(N2CCCCCC2)C(=O)N1c1ccccc1
inactive: growth inhibition [1] -12.4% | growth inhibition [2] -16.4% | viability increase [3] -0.88% | viability [4] 91.3% | viability [5] 93.2% | inhibition [6] 0.8% | RAM network inhibition [7] 3.09%

CC(O)Cc1nsc(NC(=O)c2cccs2)n1 (configuration not stated)
inactive: growth inhibition [1] -11.4% | growth inhibition [2] -8.99% | viability increase [3] -0.55% | viability [4] 104% | viability [5] 100% | inhibition [6] 0.84% | RAM network inhibition [7] 0.26%

CC(C)OCCCNC(=O)c1ccc2c(c1)ncn2C1CCCC1
inactive: growth inhibition [1] -12.5% | growth inhibition [2] -6.74% | viability increase [3] -2.69% | viability [4] 102% | viability [5] 97.5% | inhibition [6] 1.38% | RAM network inhibition [7] 1.62%

CCN(CC)CCCNC(=O)c1cc2c(=O)n(C)c3ccccc3c2n1C
inactive: growth inhibition [1] -6.05% | growth inhibition [2] -3.57% | viability increase [3] -6.34% | viability [4] 55.8% | viability [5] 58.4% | inhibition [6] -0.125% | RAM network inhibition [7] 2.21%

COc1ccc(N2CCN(C(=O)C34CCC(C)(C(=O)C3)C4(C)C)CC2)cc1 (configuration not stated)
inactive: growth inhibition [1] -1.5% | growth inhibition [2] 0.815% | viability increase [3] -0.51% | viability [4] 88% | viability [5] 91.8% | inhibition [6] 1.86% | RAM network inhibition [7] -0.21%

Cc1ccccc1-n1nc2c(c1NC(=O)c1cccc(F)c1)CS(=O)C2 (configuration not stated)
inactive: growth inhibition [1] -8.75% | growth inhibition [2] 5.54% | viability increase [3] 0.96% | viability [4] 98.8% | viability [5] 98.5% | inhibition [6] 0.835% | RAM network inhibition [7] 7.75%

Cc1ccc(N2C(=O)c3ccc(C(=O)N4CCN(c5ccccc5F)CC4)cc3C2=O)cc1
inactive: growth inhibition [1] -4.5% | growth inhibition [2] -2.21% | viability increase [3] -1.97% | viability [4] 90.5% | viability [5] 90% | inhibition [6] 1.33% | RAM network inhibition [7] 4.71%

CCOC(=O)Cc1cnc(NC(=O)c2ccccc2)s1
inactive: growth inhibition [1] 6.17% | growth inhibition [2] 5.05% | viability increase [3] -1.51% | viability [4] 92.3% | viability [5] 89.6% | inhibition [6] 0.365% | RAM network inhibition [7] 2.27%

CCOC(=O)c1ccc(N2C(=O)C3CC=C(C)CC3C2=O)cc1 (configuration not stated)
inactive: growth inhibition [1] -9.14% | growth inhibition [2] -14.8% | viability increase [3] -0.33% | viability [4] 97.1% | viability [5] 91.8% | inhibition [6] 1.07% | RAM network inhibition [7] 1.75%

CCCSc1nc2c(cnn2-c2ccc(C)c(C)c2)c(=O)[nH]1
inactive: growth inhibition [1] -8.57% | growth inhibition [2] -3.42% | viability increase [3] -1.72% | viability [4] 93.2% | viability [5] 69.9% | inhibition [6] 2.58% | RAM network inhibition [7] 4.37%

Cc1noc(C)c1S(=O)(=O)N1CCN(C(c2ccccc2)c2ccc(Cl)cc2)CC1 (configuration not stated)
inactive: growth inhibition [1] -1.19% | growth inhibition [2] -0.625% | viability increase [3] 0.02% | viability [4] 66.3% | viability [5] 67.5% | inhibition [6] 1.61% | RAM network inhibition [7] 7.2%

Cc1ccc(N2CCN(c3cc(C)nc4nc(C)nn34)CC2)c(C)c1
inactive: growth inhibition [1] -17.8% | growth inhibition [2] 25.7% | viability increase [3] -2.76% | viability [4] 83.3% | viability [5] 75.8% | inhibition [6] -0.325% | RAM network inhibition [7] 2.52%

COc1ccc(Cl)cc1S(=O)(=O)n1ccnc1C(C)C
inactive: growth inhibition [1] -8.68% | growth inhibition [2] -13% | viability increase [3] -2.46% | viability [4] 102% | viability [5] 93.3% | inhibition [6] 1.74% | RAM network inhibition [7] 2.15%

Cn1c(C(=O)N2CCN(c3ccc(F)cc3)CC2)cc2c(=O)n(C)c3ccccc3c21
inactive: growth inhibition [1] -6.62% | growth inhibition [2] -10.8% | viability increase [3] -2.2% | viability [4] 95.1% | viability [5] 85% | inhibition [6] 1.64% | RAM network inhibition [7] 1.39%

Cc1cc(C)nc(SCC(=O)OCN2C(=O)c3ccccc3C2=O)n1
inactive: growth inhibition [1] -19.7% | growth inhibition [2] -18.3% | viability increase [3] -1.63% | viability [4] 91.6% | viability [5] 91.6% | inhibition [6] 0.15% | RAM network inhibition [7] 3.15%

CCOC(=O)Cc1c(C)nc2c(-c3ccccc3)c[nH]n2c1=O
inactive: growth inhibition [1] -9.38% | growth inhibition [2] -14.3% | viability increase [3] -5.95% | viability [4] 76.8% | viability [5] 76.5% | inhibition [6] 1.96% | RAM network inhibition [7] 10.5%

CN(C)c1ccc(CN2CCCCCC2)cc1
inactive: growth inhibition [1] -3.95% | growth inhibition [2] -24.5% | viability increase [3] -2% | viability [4] 87% | viability [5] 88.1% | inhibition [6] 0.44% | RAM network inhibition [7] 0.1%

Cc1sc2nc(CSc3nnc(Cc4cccs4)n3C3CCCCC3)[nH]c(=O)c2c1C
inactive: growth inhibition [1] 10.9% | growth inhibition [2] 27.6% | viability increase [3] 3.27% | viability [4] 92.8% | viability [5] 90% | inhibition [6] 3.25% | RAM network inhibition [7] 4.25%

Cc1ccc(C)c(Cn2c(CN(C)Cc3ccccc3)nc3c2c(=O)n(C)c(=O)n3C)c1
inactive: growth inhibition [1] -0.27% | growth inhibition [2] -21.5% | viability increase [3] -6.57% | viability [4] 71.7% | viability [5] 61.5% | inhibition [6] 2.2% | RAM network inhibition [7] 2.51%

N#Cc1nc(-c2ccc(F)cc2)oc1NCc1ccccc1
inactive: growth inhibition [1] -11.9% | growth inhibition [2] 2.85% | viability increase [3] 0.89% | viability [4] 105% | viability [5] 95.7% | inhibition [6] 1.36% | RAM network inhibition [7] 1.07%

O=NC1=C(c2c(O)[nH]c3ccccc23)CCCC1
inactive: growth inhibition [1] -3.26% | growth inhibition [2] -12% | viability increase [3] -5.46% | viability [4] 91% | viability [5] 93.9% | inhibition [6] 1.6% | RAM network inhibition [7] 4.71%

NC(=O)C1CCN(CCCNC2CC(=O)N(Cc3ccc(N4CCCC4=O)cc3)C2=O)CC1 (configuration not stated)
inactive: growth inhibition [1] -14.8% | growth inhibition [2] -4.07% | viability increase [3] -0.01% | viability [4] 98.7% | viability [5] 98.7% | inhibition [6] 1.15% | RAM network inhibition [7] 5.68%

COCCOC(=O)c1[nH]c2c(c1C)C(=O)CC(c1cc(OC)ccc1OC)C2 (configuration not stated)
inactive: growth inhibition [1] -16.8% | growth inhibition [2] -12.3% | viability increase [3] -6.01% | viability [4] 38.6% | viability [5] 34.5% | inhibition [6] 2.09% | RAM network inhibition [7] 9.43%

CCC1Oc2ccccc2N(CC(=O)NCCCN2CCOCC2)C1=O (configuration not stated)
inactive: growth inhibition [1] -2.59% | growth inhibition [2] 4.67% | viability increase [3] -1.49% | viability [4] 109% | viability [5] 105% | inhibition [6] 1.29% | RAM network inhibition [7] 0.62%

— PubChem BioAssay
